From ChEMBL document CHEMBL1275377, “Structure-based design, synthesis, and structure-activity relationship studies of HIV-1 protease inhibitors incorporating phenyloxazolidinones” (J Med Chem, 2010)

Tests used:
[1] = system: Human immunodeficiency virus 1; experiment: Antiviral activity against multidrug resistant Human immunodeficiency virus 1 MDRC4; type: functional, organism-based
[2] = system: Human immunodeficiency virus 1; experiment: Antiviral activity against Human immunodeficiency virus 1 clade B isolated from HIV-AIDS patient; type: functional, organism-based
[3] = system: Human immunodeficiency virus 1; experiment: Antiviral activity against Human immunodeficiency virus 1 clade C isolated from HIV-AIDS patient; type: functional, organism-based
[4] = system: Human immunodeficiency virus 1; experiment: Antiviral activity against Human immunodeficiency virus 1 clade A isolated from HIV-AIDS patient; type: functional, organism-based
[5] = system: Human immunodeficiency virus 1; experiment: Antiviral activity against multidrug resistant Human immunodeficiency virus 1 harboring protease M46I, I54V, V82A and L90M mutant; type: functional, organism-based
Procedure, shortened: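 Drug susceptibility assay run by an outside contract lab. Panel: patient-derived wild-type HIV-1 clades A, B and C; MDR1 carrying protease M46I, I54V, V82A, L90M; MDR control MDRC4; and an NL4-3-derived clade B wild-type control (CNDO). The PR/RT regions of these strains were sequenced and deposited.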

[6] = system: Human immunodeficiency virus 1; experiment: Antiviral activity against wild type Human immunodeficiency virus 1; type: functional, organism-based
[7] = molecular target: Protease (Human immunodeficiency virus 1, UniProt Q9YQ12); experiment: Inhibition of wild type HIV1 protease by FRET
Protease, sequence (Q9YQ12 whole entry): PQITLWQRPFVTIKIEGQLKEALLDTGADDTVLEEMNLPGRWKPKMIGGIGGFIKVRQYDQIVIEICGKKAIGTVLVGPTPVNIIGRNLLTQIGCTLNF

Compound | EC50 [1] | EC50 [2] | EC50 [3] | EC50 [4] | EC50 [5] | EC50 [6] | Ki [7]
CC(C)CN(C[C@@H](O)[C@H](Cc1ccccc1)NC(=O)[C@@H]1CN(c2ccccc2)C(=O)O1)S(=O)(=O)c1ccc2ncsc2c1 | 123 nM | 14.1 nM | 40.9 nM | 29.8 nM | 113 nM | 21.5 nM | –
CC(C)CN(C[C@@H](O)[C@H](Cc1ccccc1)NC(=O)[C@@H]1CN(c2ccccc2)C(=O)O1)S(=O)(=O)c1ccc(CO)cc1 | – | – | – | – | – | – | 0.252 nM
CC(C)CN(C[C@@H](O)[C@H](Cc1ccccc1)NC(=O)[C@@H]1CN(c2ccc(F)cc2F)C(=O)O1)S(=O)(=O)c1ccc(N)cc1 | – | – | – | – | – | – | 0.385 nM
CC(C)CN(C[C@@H](O)[C@H](Cc1ccccc1)NC(=O)[C@@H]1CN(c2ccc(F)cc2F)C(=O)O1)S(=O)(=O)c1ccc2c(c1)OCO2 | – | – | – | – | – | – | 0.347 nM
CC(C)CN(C[C@@H](O)[C@H](Cc1ccccc1)NC(=O)[C@@H]1CN(c2ccc(F)cc2F)C(=O)O1)S(=O)(=O)c1ccc(CO)cc1 | – | – | – | – | – | – | 0.212 nM
CC(C)CN(C[C@@H](O)[C@H](Cc1ccccc1)NC(=O)[C@@H]1CN(c2ccc(F)cc2)C(=O)O1)S(=O)(=O)c1ccc(N)cc1 | – | – | – | – | – | – | 0.448 nM
CC(=O)c1ccc(N2C[C@@H](C(=O)N[C@@H](Cc3ccccc3)[C@H](O)CN(CC(C)C)S(=O)(=O)c3ccc(CO)cc3)OC2=O)cc1 | – | – | – | – | – | – | 0.317 nM
CC(C)CN(C[C@@H](O)[C@H](Cc1ccccc1)NC(=O)[C@@H]1CN(c2cccc(F)c2)C(=O)O1)S(=O)(=O)c1ccc(CO)cc1 | – | – | – | – | – | – | 0.319 nM
CC(C)CN(C[C@@H](O)[C@H](Cc1ccccc1)NC(=O)[C@@H]1CN(c2ccc(F)c(F)c2)C(=O)O1)S(=O)(=O)c1ccc(CO)cc1 | – | – | – | – | – | – | 0.33 nM
CC(C)CN(C[C@@H](O)[C@H](Cc1ccccc1)NC(=O)[C@@H]1CN(c2cccc(C(F)(F)F)c2)C(=O)O1)S(=O)(=O)c1ccc2ncsc2c1 | 53.4 nM | 9.9 nM | 32.5 nM | 16.1 nM | 57.6 nM | 13.5 nM | –
CC(C)CN(C[C@@H](O)[C@H](Cc1ccccc1)NC(=O)[C@@H]1CN(c2cccc(OC(F)(F)F)c2)C(=O)O1)S(=O)(=O)c1ccc2ncsc2c1 | 111 nM | 12.7 nM | 57.8 nM | 32.5 nM | 104 nM | 22.1 nM | –
CC(=O)c1cccc(N2C[C@@H](C(=O)N[C@@H](Cc3ccccc3)[C@H](O)CN(CC(C)C)S(=O)(=O)c3ccc4ncsc4c3)OC2=O)c1 | 34.7 nM | 4.2 nM | 10.1 nM | 9.7 nM | 32.3 nM | 6.5 nM | –
CC(=O)c1cccc(N2C[C@@H](C(=O)N[C@@H](Cc3ccccc3)[C@H](O)CN(CC(C)C)S(=O)(=O)c3ccc(CO)cc3)OC2=O)c1 | – | – | – | – | – | – | 0.236 nM
COc1ccc(S(=O)(=O)N(CC(C)C)C[C@@H](O)[C@H](Cc2ccccc2)NC(=O)[C@@H]2CN(c3cccc(S(C)(=O)=O)c3)C(=O)O2)cc1 | 18.6 nM | 4.7 nM | 9.6 nM | 7.3 nM | 14.4 nM | 5.5 nM | –
CC(C)CN(C[C@@H](O)[C@H](Cc1ccccc1)NC(=O)[C@@H]1CN(c2cccc(S(C)(=O)=O)c2)C(=O)O1)S(=O)(=O)c1ccc2c(c1)OCO2 | 12.1 nM | 3.5 nM | 7.6 nM | 7.8 nM | 13.6 nM | 4 nM | –
CC(C)CN(C[C@@H](O)[C@H](Cc1ccccc1)NC(=O)[C@@H]1CN(c2cccc(S(C)(=O)=O)c2)C(=O)O1)S(=O)(=O)c1ccc2ncsc2c1 | 10.5 nM | 3.5 nM | 5.7 nM | 4.1 nM | 9.4 nM | 5 nM | –
CC(C)CN(C[C@@H](O)[C@H](Cc1ccccc1)NC(=O)[C@@H]1CN(c2cccc([N+](=O)[O-])c2)C(=O)O1)S(=O)(=O)c1ccc2ncsc2c1 | 37.7 nM | 5.7 nM | 16.3 nM | 11.5 nM | 33.8 nM | 7.3 nM | –
COc1ccc(S(=O)(=O)N(CC(C)C)C[C@@H](O)[C@H](Cc2ccccc2)NC(=O)[C@@H]2CN(c3cccc(N)c3)C(=O)O2)cc1 | 36.4 nM | 3 nM | 9.4 nM | 8.5 nM | 19 nM | 4 nM | –
CC(C)CN(C[C@@H](O)[C@H](Cc1ccccc1)NC(=O)[C@@H]1CN(c2cccc(N)c2)C(=O)O1)S(=O)(=O)c1ccc2c(c1)OCO2 | 35.4 nM | 2.8 nM | 12.3 nM | 6.1 nM | 27.9 nM | 7.1 nM | –
CC(C)CN(C[C@@H](O)[C@H](Cc1ccccc1)NC(=O)[C@@H]1CN(c2cccc(N)c2)C(=O)O1)S(=O)(=O)c1ccc2ncsc2c1 | 14.6 nM | 1.3 nM | 2.5 nM | 2.6 nM | 11.9 nM | 1.7 nM | –
CC(=O)Nc1cccc(N2C[C@@H](C(=O)N[C@@H](Cc3ccccc3)[C@H](O)CN(CC(C)C)S(=O)(=O)c3ccc4c(c3)OCO4)OC2=O)c1 | 46.9 nM | 6.3 nM | 21.1 nM | 9 nM | 41.9 nM | 10.9 nM | –
CC(=O)Nc1cccc(N2C[C@@H](C(=O)N[C@@H](Cc3ccccc3)[C@H](O)CN(CC(C)C)S(=O)(=O)c3ccc4ncsc4c3)OC2=O)c1 | 29.5 nM | 7.7 nM | 9.5 nM | 10.1 nM | 25.4 nM | 5.8 nM | –
COC(=O)Nc1cccc(N2C[C@@H](C(=O)N[C@@H](Cc3ccccc3)[C@H](O)CN(CC(C)C)S(=O)(=O)c3ccc4ncsc4c3)OC2=O)c1 | 13 nM | 1.6 nM | 3 nM | 2.4 nM | 10.8 nM | 1.2 nM | –
CC(C)CN(C[C@@H](O)[C@H](Cc1ccccc1)NC(=O)O[C@H]1CO[C@H]2OCC[C@H]21)S(=O)(=O)c1ccc(N)cc1 | – | 0.4 nM | 0.4 nM | 0.6 nM | 0.5 nM | 0.4 nM | –
CC(C)CN(C[C@@H](O)[C@H](Cc1ccccc1)NC(=O)[C@@H]1CN(c2ccccc2)C(=O)O1)S(=O)(=O)c1ccc(N)cc1 | – | – | – | – | – | – | 0.53 nM
CC(=O)c1cccc(N2C[C@@H](C(=O)N[C@@H](Cc3ccccc3)[C@H](O)CN(CC(C)C)S(=O)(=O)c3ccc4c(c3)OCO4)OC2=O)c1 | – | – | – | – | – | – | 0.006 nM
COc1ccc(S(=O)(=O)N(CC(C)C)C[C@@H](O)[C@H](Cc2ccccc2)NC(=O)[C@@H]2CN(c3ccccc3)C(=O)O2)cc1 | – | – | – | – | – | – | 0.1 nM
